This note sets out measurements from ChEMBL document CHEMBL4330095, “Development of an anti-hepatitis B virus (HBV) agent through the structure-activity relationship of the interferon-like small compound CDM-3008” (Bioorg Med Chem, 2019).

The species named for one data set is Homo sapiens. The data set can be described thus: Induction of IFN-stimulated gene expression response in human JHH7 cells assessed as upregulation of OAS1 mRNA expression at 3 to 30 uM after 3 days by qPCR analysis. In kind it is functional, cell-based. In a few lines:
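JHH-7 hepatoma cells in DMEM with 10% FBS, 37 °C, 5% CO2, exposed to 3 and 30 μM compound for 3 days. Total RNA purified and its concentration measured by UV spectrophotometry before OAS-1 mRNA measurement; mean ± SE, n = 3.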
(In general: Real-time PCR tracks product formation cycle by cycle.)

The nature of data set [1]: Cytotoxicity against human […] cells harboring R6FLR-N replicons after 3 days by XTT assay. In kind it is cell-based. Further details: concentration or dose not given beside the values. To be noted: 72 h. In a few lines: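 Replicon cells seeded at 3 × 10⁴ cells/well and exposed to compound for 3 days; viability by XTT. Values given as percent at 30 μM against DMSO control, mean of n = 2.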
Background: A replicon is a self-replicating genome or part of one, used to study replication in cells.

A further data set has as its system Hepatocyte. The data set can be described thus: Cytotoxicity against human primary hepatocytes PXB cells assessed as decrease in cell viability by RealTime-Glo MT assay. In kind it is cell-based. In a few lines: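 Viability read by RealTime-Glo MT in HBV C_AT-infected PXB cells (3 genome equivalents/cell) given 0.01–10 μM compound from infection onward, with compound-containing medium exchanged every 3 or 4 days over 14 days; mean ± SE, n = 3.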

The nature of data set [2]: Half life in mouse liver microsomes at 29 umol/L preincubated for 5 mins followed by NADPH addition measured after 120 mins by HPLC analysis. In kind it is ADME, Microsome. In a few lines:
(§1)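 Compound (29 μmol/L, as added) combined with mouse or human liver microsomes (20 mg/mL stock), preincubated 5 min at 37 °C, then NADPH regenerating system added and incubated 0, 30, 60 or 120 min at 37 °C. Aliquots quenched in ice-cold MeOH, internal standard added, centrifuged; remaining compound quantified by HPLC against a calibration curve.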
In general terms: Microsomes from liver hold many membrane-bound enzymes, among them those of drug oxidation.

Data set [3] can be described thus: Half life in human liver microsomes at 29 umol/L preincubated for 5 mins followed by NADPH addition measured after 120 mins by HPLC analysis. In kind it is ADME, Microsome. In a few lines: as §1
A short description of data set [4]: Solubility of the compound by HPLC-UV analysis. Type of data set: physicochemical. In a few lines:
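Dissolved compound solution injected into HPLC and peak area read by UV at 254 nm; concentration derived from a previously determined calibration curve.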

A short description of data set [5]: (§2) Antiviral activity against HBV genotype C infected in primary human hepatocytes PXB cells assessed as inhibition of viral DNA level after 14 days by qPCR analysis. Type of data set: functional, cell-based. To be noted: Hepatitis B virus, 336 h. In a few lines: (§3)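 PXB cells (primary human hepatocytes from humanized-liver chimeric mice) in dHCGM, 37 °C, 5% CO2; infected with HBV C_AT at 3 genome equivalents/cell while treated with 0.01–10 μM compound; after 1 day, compound-containing medium exchanged every 3 or 4 days for 14 days. Cellular DNA purified and quantified, HBV DNA by qPCR; mean ± SE, n = 3.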

A further data set relates to Hepatitis C virus. The data set can be described thus: Antiviral activity against HCV infected in human R6FLR-N replicon cells assessed as reduction in viral replication at 30 uM after 3 days by luciferase reporter gene assay. Type of data set: functional, Hepacivirus hominis. More on the design: scale not given: the % may be the effect or the level left. Summed up:
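R6FLR-N replicon cells, 3 × 10⁴ cells/well, grown in DMEM with 10% FBS and 500 μg/ml G418; compound added after 1 day, then 3 days of incubation. Luciferase read by Steady-Glo; percent inhibition at 30 μM expressed against DMSO control, mean of n = 2.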

The subject of data set [6] is HBV genotype C. The description is as §2. Type of data set: functional, cell-based. Summed up: as §3
Data set [7] has as its system HBV genotype C. The data set can be described thus: Antiviral activity against HBV genotype C infected in primary human hepatocytes PXB cells assessed as inhibition of viral DNA level at 0.32 to 32 uM incubated for 7 days by qPCR analysis. Type of data set: functional, cell-based. Summed up: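 PXB cells in dHCGM infected with HBV C_AT, 3 genome equivalents/cell; medium exchanged every 3 or 4 days. After 28 days of infection, cells treated with the indicated concentrations for 7 days, pegylated IFNα2a run alongside. Cellular DNA purified and quantified, then HBV DNA measured by qPCR; mean ± SE, n = 3.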

The structures appear in SMILES notation. Values after ≈ are worked out from the molar mass of the structure shown. Active and inactive are the calls of the source. No cut-off for these calls is given here. Some results are limits rather than exact numbers.

A word on the half-life: it is how long it takes for the measured level to halve. By solubility is commonly meant how much of the substance goes into solution per volume. The term IC50 denotes the midpoint of a concentration-inhibition curve. In the case of `Cl.O=C(NC1CCNCC1)c1cn2c(ccc3c(C(F)(F)F)cc(C(F)(F)F)nc32)n1`, the outcome in the data set listed under Homo sapiens was inactive. Also, the Activity in data set [1] is 58.6%; in the data set on Hepatocyte it was “Non-Toxic”; with Hepatitis C virus, 90.7%. For the same molecule, the half-life at 29 µM in [2] and in data set [3] was > 120 min each time. Further, the solubility in data set [4] was > 30000 µg/mL. The half-maximal inhibitory concentration (IC50) in data set [5] was 8.4 µM.
`Cl.NCCOc1cc(C(F)(F)F)c2ccc3nc(-c4nnco4)cn3c2n1`: the result in the data set listed under Homo sapiens was Active. Moreover, the Activity is recorded as 5.7% in data set [1], “Non-Toxic” in the data set with Hepatocyte and 28.1% with Hepatitis C virus. Moreover, in data set [4], the solubility stood at 19800 µg/mL. Further, in [5], the half-inhibitory concentration (IC50) came to 10 µM.
With `Cc1nnc(-c2cn3c(ccc4c(C(F)(F)F)cc(C(F)(F)F)nc43)n2)o1`, the Activity came out at 4.3% in [1] and 89.8% in the data set on Hepatitis C virus.
On to `COCc1nnc(-c2cn3c(ccc4c(C(F)(F)F)cc(C(F)(F)F)nc43)n2)o1`, for which the results for the Activity (in data set [1]; with Hepatitis C virus) were -2.5% and 4.8%, respectively.
With `O=C(c1cn2c(ccc3c(C(F)(F)F)cc(C(F)(F)F)nc32)n1)N1CCNCC1`, the result with HBV genotype C [6] was Active.
With `OCc1nnc(-c2cn3c(ccc4c(C(F)(F)F)cc(C(F)(F)F)nc43)n2)o1`, the Activity in data set [1] is given as -7.4%; in the data set with Hepatitis C virus it was 12%.
On the same counts, the results for `CCCc1nnc(-c2cn3c(ccc4c(C(F)(F)F)cc(C(F)(F)F)nc43)n2)o1` are 8.5% and 15.3%.
For `O=C(Nc1ccncc1)c1cn2c(ccc3c(C(F)(F)F)cc(C(F)(F)F)nc32)n1`, the Activity in data set [1] is 4.2%; in the data set with Hepatitis C virus, 40.1%. Besides, the solubility in data set [4] was < 100 µg/mL.
On the same counts, the results for `O=C(Nc1ccccn1)c1cn2c(ccc3c(C(F)(F)F)cc(C(F)(F)F)nc32)n1` are 1.6%, 2.6% and < 100 µg/mL.
On the same counts, the results for `O=C(Nc1cccnc1)c1cn2c(ccc3c(C(F)(F)F)cc(C(F)(F)F)nc32)n1` are 6.9%, 63.6% and < 100 µg/mL.
For `Cl.NCCOc1cc(C(F)(F)F)c2ccc3nc(C(=O)Nc4ccncc4)cn3c2n1`, the Activity in data set [1] is listed as 51.8%; in the data set with Hepatitis C virus, 78.2%. Also, the solubility in [4] is > 30000 µg/mL. For the same molecule, in the data set on HBV genotype C [6], the outcome was inactive.
Consider `FC(F)(F)c1cc(C(F)(F)F)c2ccc3nc(-c4nnco4)cn3c2n1`, for which the result in the data set filed under Homo sapiens and with HBV genotype C [7] was Active. Moreover, the Activity in [1] is 3.1%; with Hepatitis C virus, 90.1 - 92.1%. Further, the half-life at 29 µM in data set [2] was 58.2 min; in data set [3], 34.1 min. In data set [4], this molecule registered a solubility of 920 µg/mL (≈ 2470 µM).
